TAAR1 antag – antagonists of human TAAR1. Q96RJ0. CHO RD-HGA16 TAAR1, Fluo-8 calcium fluorescence, antagonist. inhibition, % at 3 µM. 360,000 tested, 1.5% active. AID 624466;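 active = inhibition above a per-plate cutoff, the mean inhibition of test compounds on that plate plus 3 SD, cut at about 49% in these data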;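 also: 0% = DMSO plus EC80 beta-PEA response and 100% = DMSO alone without agonist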
Target sequence (Q96RJ0 whole entry, looked up): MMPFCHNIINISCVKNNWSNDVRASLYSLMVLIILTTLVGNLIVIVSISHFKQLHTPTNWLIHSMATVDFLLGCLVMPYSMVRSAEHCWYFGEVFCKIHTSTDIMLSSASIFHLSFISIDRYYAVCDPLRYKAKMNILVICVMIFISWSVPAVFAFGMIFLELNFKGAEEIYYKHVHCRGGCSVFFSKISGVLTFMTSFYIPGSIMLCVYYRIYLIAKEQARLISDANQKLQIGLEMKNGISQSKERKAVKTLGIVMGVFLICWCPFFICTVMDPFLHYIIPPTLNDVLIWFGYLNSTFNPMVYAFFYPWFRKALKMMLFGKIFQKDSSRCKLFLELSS
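Assay system: RD-HGA16 CHO cells with stable hTAAR1 and Gα16 / Reagent: EC80 β-phenethylamine stimulus / Doses: 3 µM, single point / Timing: dye loading 75 min at 37 °C, then 30 min room temperature / Measured by: Fluo-8 intracellular calcium dye fluorescence, real-time kinetic reads / Controls: vehicle wells and EC80 agonist wells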
MC4R barr agon – activates human MC4R beta-arrestin recruitment | activation, % at 8.9 µM | 360,000 tested, 0.98% active | U2OS MC4R beta-arrestin complementation, luminescence; percent of melanotan II response, DMSO zero | P32245;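 active = activation above a per-plate cutoff, the mean activation of sample wells on that plate plus 3 SD, cut at about 8% in these data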
B2AR ag – human beta-2 adrenergic receptor agonism by FAP | P07550 | Am2.2-beta2AR cells, FAP receptor internalization, flow cytometry | response, % (test concentration not listed) | 340,000 tested, 0.43% active;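 active = response above a set limit, near 3 SD of response in nonfluorescent compounds, cut at about 42% in these data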
Target sequence (P07550 whole entry, looked up): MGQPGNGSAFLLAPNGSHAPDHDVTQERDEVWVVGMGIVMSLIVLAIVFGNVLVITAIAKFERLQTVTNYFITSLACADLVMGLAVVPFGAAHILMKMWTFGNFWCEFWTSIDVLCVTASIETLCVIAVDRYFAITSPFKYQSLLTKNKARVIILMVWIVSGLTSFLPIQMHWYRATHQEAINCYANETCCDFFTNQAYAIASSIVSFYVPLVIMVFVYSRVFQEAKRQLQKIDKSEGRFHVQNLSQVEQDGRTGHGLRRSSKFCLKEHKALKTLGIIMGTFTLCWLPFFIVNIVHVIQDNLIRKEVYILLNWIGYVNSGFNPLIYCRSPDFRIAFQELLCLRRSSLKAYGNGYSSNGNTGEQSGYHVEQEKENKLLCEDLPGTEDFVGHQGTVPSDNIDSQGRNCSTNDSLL
TAAR1 agonist – human TAAR1 agonism | 360,000 tested, 0.99% active | AID 624467 | Q96RJ0 | CHO RD-HGA16 TAAR1, Fluo-8 calcium fluorescence; vehicle wells 0%, saturating PEA agonist 100% | activation, % at 3 µM;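 active = activation above the mean activation of all test compounds in the run plus 3 SD, cut at about 38% in these data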
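Assay system: CHO-derived RD-HGA16 cells with stable Gα16 and human TAAR1; timing: 17-24 h seeding, 75 min 37 °C dye, 30 min RT; read-out: % activation from peak over basal fluorescence ratio, DMSO-to-PEA scaled; measured by: kinetic Fluo-8 calcium fluorescence; benchmarks: low control DMSO, high control PEA (EC100); doses: 3 µM single concentration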
MC4R antagonist – blocks human MC4R cAMP signaling; P32245; MC4R-expressing cells, MTII-stimulated cAMP, LANCE TR-FRET; inhibition, % at 6.5 µM; 360,000 tested, 0.48% active;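 active = inhibition above its plate's cutoff, the mean of tested wells on that plate plus 3 SD, cut at about 29% in these data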;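 also: 0% = Melanotan II alone and 100% = Melanotan II plus saturating MCL0020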
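Material – human MC4R-expressing U2OS cells · Repeats – no replicates · Detection – TR-FRET with Eu-cAMP and labeled anti-cAMP, 671 nm · Times – compound 30 min, challenge 1 h, detection 1 h · Compound – single nominal compound dose of 6.5 µM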
m5-HT2A agonist – agonists of mouse serotonin 5-HT2A receptor (HTR2A); P35363; CHO-K1 mHTR2A beta-arrestin complementation, luminescence; percent of 30 µM serotonin response; activation, % at 7.6 µM; 360,000 tested, 0.66% active;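 active = activation above a run cutoff, the mean activation of all tested compounds plus 3 SD, cut at about 14% in these data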;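 also: 0% = plate median of compound wells and 100% = 30 µM serotonin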
TAAR1 ag confirm – confirmation of human TAAR1 agonists; 2,400 tested, 82% active; CHO RD-HGA16 TAAR1, Fluo-8 calcium fluorescence; scaled: DMSO 0%, maximal phenethylamine 100%; AID 651783; shares compounds with TAAR1 agonist; activation, % at 3 µM;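 active = activation above a cutoff set at the run's mean compound activation plus 3 SD, cut at about 39% in these data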
Ga16 ag counter – nonselective agonist in parental cells, TAAR1 agonist counter-screen | shares compounds with TAAR1 agonist | CHO-Ga16 parental, Fluo-8 calcium fluorescence; normalized to maximal ATP response, DMSO zero | activation, % at 3 µM | 2,400 tested, 50% active | AID 651787;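 active = activation above the run cutoff, the mean activation over all tested wells plus 3 SD, cut at about 12% in these data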;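 also: 0% = DMSO wells and 100% = maximal ATP response on the peak over basal ratio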
TAAR1 desens – TAAR1 response desensitization, agonist counter-screen; CHO RD-HGA16 hTAAR1, Fluo-8 calcium, beta-PEA response inhibition; AID 651951; inhibition, % at 3 µM; 2,400 tested, 46% active; shares compounds with TAAR1 agonist;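 active = inhibition above the run cutoff, the mean inhibition of all test compounds plus 3 SD, cut at about 49% in these data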;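 also: beta-PEA stimulus applied at its EC80; loss of beta-PEA calcium signal after compound pretreatment read as receptor desensitization; 0% = DMSO with beta-PEA at EC80 and 100% = DMSO alone without agonist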
Ga16 antag count – nonselective Ga16 antagonism, counter-screen; shares compounds with TAAR1 agonist; CHO-Ga16 ATP-induced calcium, Fluo-8 fluorescence; inhibition, % at 3 µM; 2,400 tested, 39% active; AID 651952;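 active = inhibition above the plate's mean compound inhibition plus 3 SD, computed per plate, cut at about 22% in these data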;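 also: 0% = EC80 ATP with DMSO and 100% = DMSO wells without ATP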
Starred values were filed as active, the others as inactive; / = not tested or not shown. An excerpt weighted towards active compounds, which were near 4.3% of everything screened.

SMILES | TAAR1 antag | MC4R barr agon | B2AR ag | TAAR1 agonist | MC4R antagonist | m5-HT2A agonist | TAAR1 ag confirm | Ga16 ag counter | TAAR1 desens | Ga16 antag count
CC1=C(C(=O)OCc2ccccc2)C(c2ccc(-c3ccccc3)cc2)NC(=O)N1CCCCCC(=O)O (configuration not stated) | 91.9* | 0.2 | -6.3 | 95.0* | 1.2 | -1.4 | -0.5 | 9.5 | 13.8 | 29.3*
Cc1onc(-c2ccccc2)c1C(=O)NNC(=S)NC(=O)c1ccc(Cl)cc1Cl | 107.8* | -6.5 | -11.4 | 131.8* | -9.7 | 2.6 | 149.0* | 120.9* | 106.5* | 92.2*
CCc1nc(N)c(C#N)c(-c2ccco2)c1C | -17.8 | -3.1 | 7.5 | 80.6* | -7.6 | 0.1 | 3.8 | 2.6 | 2.2 | 3.4
C[C@@H]1CN([C@@H](C)CO)C(=O)CCCn2nncc2CO[C@H]1CN(C)Cc1ccc(Cl)c(Cl)c1 | -22.1 | 0.5 | / | 0.1 | 16.4 | 1.0 | / | / | / | /
CS(=O)(=O)c1cccc(NC(=O)c2ccc(Cl)c(Cl)c2)c1 | 25.5 | -1.1 | -6.0 | 87.5* | 13.2 | -2.2 | 60.1* | 42.7* | 47.7 | 28.3*
CCCc1nnc(NC(=O)CN2C(=O)c3ccccc3C2=O)s1 | -12.0 | -0.3 | 3.9 | 7.8 | 0.2 | -4.3 | / | / | / | /
CCC(C)COC(c1ccccc1)(c1ccccc1)C(Oc1nc(C)cc(C)n1)C(=O)O (configuration not stated) | 8.2 | 1.3 | -20.5 | 80.5* | 7.8 | 4.8 | 128.3* | 85.5* | 14.1 | 8.5
CC(C)(C)C(=O)Nc1cccc(-c2nc3ccccc3c(=O)o2)c1 | -22.1 | 1.6 | 2.0 | 6.8 | 6.8 | 3.3 | / | / | / | /
Cc1cc(C)nc(OC(C(=O)O)C(OCCc2ccccc2)(c2ccc(F)cc2)c2ccc(F)cc2)n1 (configuration not stated) | 1.0 | -1.3 | -1.0 | 121.7* | 10.3 | 1.0 | 127.8* | 89.5* | 25.7 | 4.9
C[C@H]1COc2cc(N3CCOCC3)ccc2S(=O)(=O)N1 | 12.4 | / | / | 1.1 | / | / | / | / | / | /
Brc1ccc(-c2csc(N3CCc4ccccc4C3)n2)cc1 | 4.9 | -1.4 | 15.3 | 50.2* | -3.4 | 1.0 | 13.2 | 5.2 | -0.7 | 6.8
NS(=O)(=O)c1ccc(CCNC(=O)C2CCC(CNS(=O)(=O)c3ccc(Br)s3)CC2)cc1 (configuration not stated) | 71.5* | 1.1 | -4.7 | 52.6* | -9.0 | 0.9 | 40.9* | 0.7 | 59.1* | 6.8
O=C(c1nc2ccccn2c1CNCC1OCCc2ccccc21)N1CCOCC1 (configuration not stated) | / | -2.1 | -10.0 | / | 5.0 | 0.7 | / | 3.4 | / | 12.6
Cc1cc(C(=O)NCC(c2ccco2)N(C)C)ccc1[N+](=O)[O-] (configuration not stated) | -2.0 | -0.3 | -1.3 | 2.2 | 22.4 | -4.3 | / | / | / | /
CCCOc1ccc(-c2c(C(=O)N/N=C(\C)c3cccs3)nnn2-c2nonc2N)cc1 | -19.9 | 2.9 | -6.5 | 53.2* | 6.2 | 0.8 | 55.8* | 21.8* | 2.1 | 4.0
Cc1ccc(C)c(NC(=O)Cn2nnc(-c3ccc(N4CCOCC4)cc3)n2)c1 | -4.1 | -3.0 | 0.9 | 4.9 | 3.4 | -1.4 | / | / | / | /
Nc1ncnc2c1ncn2[C@@H]1O[C@H](CNC(=O)[C@@H](N)CO)[C@@H](O)[C@H]1O | -1.3 | -0.4 | -2.7 | 1.6 | 3.3 | -1.5 | / | / | / | /
O=C(NCC(c1ccco1)N1CCc2ccccc2C1)c1ccc(Cl)cc1 (configuration not stated) | 33.9 | -0.9 | -6.2 | 73.9* | 6.2 | 3.7 | 38.1* | 0.6 | 3.6 | 7.9
COc1ccc2c(CC(=O)NNC(=O)c3ccc(O)cc3)coc2c1 | -7.3 | -2.0 | 0.7 | 2.3 | 15.8 | 4.9 | / | / | / | /
CCCC(=O)N1CCC1(C)C(=O)NS(=O)(=O)c1ccc(OC)cc1 (configuration not stated) | 12.1 | -0.3 | / | 0.1 | -1.5 | 2.7 | / | / | / | /
COC(=O)C1=C(C)N(Cc2cccc(C(F)(F)F)c2)C(=NCC2CC2)NC1c1cccc(C(F)(F)F)c1 (configuration not stated) | 55.8* | / | / | 50.4* | / | / | 52.9* | 25.8* | 54.4* | 44.0*
O=C(CC1(O)C(=O)Nc2ccccc21)c1ccccc1 (configuration not stated) | 14.7 | 1.0 | -7.0 | -0.1 | 15.0 | 4.9 | / | / | / | /
Cc1ccn2c(CNCC3OCCc4ccccc43)c(C(=O)N3CCCCCC3)nc2c1 (configuration not stated) | 38.6 | -2.9 | -10.4 | 83.9* | 13.2 | -6.5 | 81.3* | 4.6 | 71.1* | 13.6
CCOC(=O)N1CCC(NC(=O)c2cnn3c(C(F)(F)F)cc(-c4cccc(OC)c4)nc23)CC1 | 1.8 | / | / | 71.2* | / | / | 2.8 | 4.0 | 19.1 | 15.9
COc1ccc(CC(N)c2csc(Nc3ccc(C(=O)c4ccccc4)cc3)n2)cc1 (configuration not stated) | 33.2 | 5.2 | / | 51.1* | 3.9 | -8.5 | 39.3* | 27.1* | 31.1 | 38.3*
SMILES | TAAR1 antag | MC4R barr agon | B2AR ag | TAAR1 agonist | MC4R antagonist | m5-HT2A agonist | TAAR1 ag confirm | Ga16 ag counter | TAAR1 desens | Ga16 antag count
Cc1ccc(OCc2nc(-c3cccs3)no2)c([N+](=O)[O-])c1 | -2.9 | -0.2 | -1.0 | 6.1 | -7.1 | -4.8 | / | / | / | /
O=C(OCC(=O)N1CCN(C(=O)c2ccco2)CC1)c1cc(-c2ccco2)nc2ccccc12 | / | 1.4 | 9.7 | / | -17.9 | 3.4 | / | / | / | /
CCOC(=O)c1c(S(=O)(=O)NCC(=O)Nc2cc(C)ccc2OC)c(C)n(C)c1C | -47.6 | 0.7 | 11.6 | 1.9 | -2.6 | 5.7 | / | / | / | /
CSc1nc(N)nc2c1ncn2Cc1ccccc1 | -16.7 | -1.1 | -8.1 | 2.7 | 6.0 | -2.1 | / | / | / | /
CN1OC[C@@H]2CN(C(=S)NCCc3ccccc3)[C@H](c3ccc(-n4ccnc4)cc3)C[C@@H]21 | -7.6 | / | / | 47.2* | / | -2.7 | 48.9* | 6.6 | 6.1 | 9.8
O=C(NCCc1ccccc1Cl)[C@@H]1CCCN1C(=O)[C@@H](NC(=O)N1CCOCC1)c1ccccc1 | 3.4 | / | / | 41.9* | / | / | 60.5* | 3.9 | 31.6 | 7.1
COc1cc(NC(=O)COC(=O)CNS(=O)(=O)c2ccc(F)c(F)c2F)cc(OC)c1 | 5.7 | 1.1 | -1.1 | 2.0 | 11.8 | 3.0 | / | / | / | /
S=c1[nH]ccn1CCc1ccccc1 | 4.0 | -1.9 | -3.3 | 61.8* | 2.6 | 5.3 | 64.0* | -0.4 | 35.9 | 1.4
CN(C(=O)[C@@H](Cc1ccccc1)NC(=O)[C@H]1O[C@@H](n2ccc(=O)[nH]c2=O)[C@H](O)[C@@H]1O)C1CCCCC1 | -23.3 | / | / | 1.7 | / | / | / | / | / | /

High-throughput results as filed in PubChem.
